Sampled rows, rich in hits. Any-hit rate of the full collection: about 3.3%.
E-selectin induc = E-selectin induction on HUVECs; HUVEC E-selectin immunofluorescence imaging; normalized: neutral wells 0, TNF-alpha wells 100; activation, % at 7.58 µM; hit rate 0.37% among 260,000; AID 686992;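 active = mean E-selectin-positive cell signal at least 10% of the positive control, reached in at least 60% of replicates, without over 20% cell loss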
Target sequence (P16581 whole entry, looked up): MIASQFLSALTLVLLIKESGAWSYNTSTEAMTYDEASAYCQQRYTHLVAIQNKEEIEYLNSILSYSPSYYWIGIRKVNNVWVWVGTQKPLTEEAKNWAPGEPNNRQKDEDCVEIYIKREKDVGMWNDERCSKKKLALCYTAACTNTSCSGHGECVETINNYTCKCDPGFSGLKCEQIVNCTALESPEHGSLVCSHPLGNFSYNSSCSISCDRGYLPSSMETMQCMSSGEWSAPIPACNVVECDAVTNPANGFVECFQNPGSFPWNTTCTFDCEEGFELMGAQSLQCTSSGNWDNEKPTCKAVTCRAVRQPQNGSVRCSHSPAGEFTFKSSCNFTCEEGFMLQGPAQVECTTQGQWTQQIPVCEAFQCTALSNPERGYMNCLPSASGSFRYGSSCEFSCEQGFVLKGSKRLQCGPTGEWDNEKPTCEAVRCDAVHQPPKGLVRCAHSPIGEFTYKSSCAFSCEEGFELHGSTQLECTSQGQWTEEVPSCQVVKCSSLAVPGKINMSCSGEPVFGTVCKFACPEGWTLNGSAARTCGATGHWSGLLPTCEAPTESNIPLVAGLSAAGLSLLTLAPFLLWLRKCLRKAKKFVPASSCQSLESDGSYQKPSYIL
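Material: HUVEC primary endothelial cells; Amount: 3,000 cells per well; Dosing: single concentration; Medium: EGM-2 growth medium on 0.1% gelatin-coated wells; Read-out basis: percent E-selectin-positive cells; Signal: immunofluorescence imaging; Control set: TNF-alpha, DMSO.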
PglD DTNB = blocks C. jejuni PglD acetyltransferase activity. purified PglD enzyme, DTNB colorimetric CoA detection. inhibition, % at 12.5 µM. hit rate 0.098% among 360,000. AID 602405; in the data active = inhibition above about 16%, passing the limit was not always enough
FGF22 binding = shifts melting point of recombinant human FGF22 | Q9HCT0 | hit rate 1.5% among 340,000 | activity (Tm shift, normalised), % at 9.99 µM | recombinant FGF22 thermal shift, SYPRO orange fluorescence; percent of sucrose octasulfate shift, DMSO zero;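 active = mean Tm shift, scaled 0 neutral to 100 positive control, at about 1.3% or above, every replicate too, limit read from the data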
Target sequence (Q9HCT0 whole entry, looked up): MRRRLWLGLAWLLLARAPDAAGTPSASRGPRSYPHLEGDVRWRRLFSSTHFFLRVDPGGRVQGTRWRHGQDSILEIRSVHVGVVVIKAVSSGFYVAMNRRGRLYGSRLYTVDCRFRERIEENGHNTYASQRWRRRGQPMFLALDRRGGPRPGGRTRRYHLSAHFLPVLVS
DENV2 CPE rescue = inhibitors of DENV2 cytopathic effect; DENV2-infected cells, cytopathic effect rescue, plate reader; CPE inhibition, % at 9.99 µM; hit rate 1.7% among 350,000; in the data active = CPE inhibition above about 20%, passing the limit was not always enough; tested in BHK-21 cells
Xi reactivation = X-chromosome reactivation activator; XiGFP mouse fibroblasts, % GFP-positive cells imaging, 3 d; cells co-treated with 5-aza-dC sensitizer; scaled so ellipticine positive control = 100%; activation, % at 7.58 µM; hit rate 0.055% among 360,000; AID 743238;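 active = mean normalized replicate activation at least 10% and every replicate at or above 10%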
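System: 68-5-11 XiGFP fibroblast line | Buffer or medium: DMEM containing 5-aza-dC | Compound: Single point | Times: Compounds 3 days, fix/stain 15 min at room temperature | Benchmarks: Positive control ellipticine, 6 µM final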
C2C12 statin = suppression of simvastatin myotoxicity; C2C12 myotubes + simvastatin, ATP luminescence, 48 h; scaled: DMSO 0, geranylgeraniol control 100; rescue of ATP level, % at 7.49 µM; hit rate 0.78% among 330,000;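 active = mean ATP rescue above about 67%, or every replicate alone reaching that limit, limit read from the data, passing the limit was not always enough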;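 also: myotubes were challenged with 10 µM simvastatin during compound exposure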
Of the large screens only hits and unclear results are named; the others gave an inactive call.

C[C@@H]1CCCCO[C@H](CN(C)C(=O)Nc2ccc(F)cc2)[C@@H](C)CN([C@@H](C)CO)C(=O)c2cc(NC(=O)c3ccncc3)ccc2O1	none (no result: C2C12 statin)
CCC(=O)N1CCCCN2[C@H](CO)[C@@H](c3ccc(-c4ccc(F)cc4)cc3)[C@@H]2C1	none
Cc1ccccc1S(=O)(=O)N1CC[C@@H]2[C@@H](CO)Nc3ccc(-c4ccc(C#N)cc4)cc3[C@@H]21	none
Cn1cc(C2=C(c3ccc(Cl)cc3Cl)C(=O)NC2=O)c2ccccc21	Xi reactivation 58.5
C[C@H]1CN([C@@H](C)CO)C(=O)c2cc(NC(=O)Nc3ccc(C(F)(F)F)cc3)ccc2O[C@H]1CN(C)Cc1ccncc1	DENV2 CPE rescue 21 (no result: E-selectin induc, Xi reactivation)
COc1cccc(S(=O)(=O)N(C)C[C@H]2Oc3cc(C#CCC(C)C)ccc3S(=O)(=O)N([C@@H](C)CO)C[C@H]2C)c1	DENV2 CPE rescue 44.0
C[C@@H]1CN([C@@H](C)CO)C(=O)Cc2cc(NC(=O)CCCN(C)C)ccc2O[C@H]1CN(C)C	none (no result: E-selectin induc)
C[C@@H]1CN([C@@H](C)CO)C(=O)c2cc(-c3ccc(C#N)cc3)cnc2O[C@H]1CN(C)CC1CCCC1	none
COc1ccc(NC(=O)c2cccc(S(=O)(=O)N3CCc4ccccc43)c2)c(OC)c1	FGF22 binding 44
FC(F)(F)c1cccc(OCc2nnc3n2CCC3)c1	none (no result: E-selectin induc, PglD DTNB, C2C12 statin)
C[C@H]1CN([C@@H](C)CO)S(=O)(=O)c2ccc(-c3cccc(C#N)c3)cc2O[C@H]1CN(C)Cc1cccc(F)c1	none
O=C(NCC[C@@H]1CC[C@H](NC(=O)c2cnccn2)[C@@H](CO)O1)Nc1ccc(F)cc1	none
COc1cc(NC(=O)N2CCc3nc(Nc4cc(Cl)cc(Cl)c4)ncc3C2)cc(OC)c1OC	DENV2 CPE rescue 47
COc1ccc(C=NNC(=S)Nc2ccc(F)cc2)cc1OC	FGF22 binding 64.8
COc1ccc(C(C(=O)NC2CCCCC2)n2c(=O)c(-c3cc4ccccc4[nH]3)nc3ccccc32)cc1 (stereo not given)	none (no result: PglD DTNB, C2C12 statin)
CCN1/C(=C\c2ccc3cc(C)ccc3[n+]2CC)Sc2cc(C)c(C)cc21	Xi reactivation 77.2 (no result: E-selectin induc)
Clc1ccc(-c2cc(COc3ccccc3)on2)cc1	FGF22 binding 43 (no result: E-selectin induc)
Cc1cc(NC(=O)COC(=O)[C@@H](NS(=O)(=O)c2ccc(Br)cc2)C(C)C)no1	none (no result: PglD DTNB, C2C12 statin)
CCc1nc2sccc2c(=O)n1N	FGF22 binding 43 (no result: PglD DTNB, C2C12 statin)
C[C@@H]1CNC(=O)c2c(C(=O)NCc3ccc(CNC(=O)OC(C)(C)C)cc3)ncn21	none
COCC(=O)Nc1ccc2c(c1)C(=O)N(C)C[C@H](OC)[C@@H](C)CN(Cc1ccccc1OC)[C@@H](C)CO2	none
O=C(C[C@H]1C=C[C@@H](NC(=O)c2ccncc2)[C@H](CO)O1)NCc1ccncn1	none (no result: PglD DTNB, FGF22 binding, C2C12 statin)
COc1ccc(CNC(=O)c2cc3c(c(-c4cccc(-c5cccc(C#N)c5)c4)n2)[C@H](CCO)N([S@@](=O)C(C)(C)C)C3)cc1	E-selectin induc 54
Cn1cc(CCNC(=O)CCc2nnc(CCCCc3ccccc3)o2)cn1	none (no result: E-selectin induc, PglD DTNB, C2C12 statin)
CC(C)NC(=O)Nc1ccc2c(c1)C(=O)N([C@@H](C)CO)C[C@@H](C)[C@H](CN(C)Cc1ccc(C(F)(F)F)cc1)O2	E-selectin induc 38
COc1ccc([C@@H]2[C@@H]3C(=O)N(C(C)(C)C)C(=O)[C@@H]3[C@]3(Cc4ccc(Cl)cc4)C(=O)N(c4cccc(C)c4)C(=O)N23)cc1	FGF22 binding 1.3
C[C@@H]1CCCCO[C@@H](CN(C)CC2CCCCC2)[C@H](C)CN([C@H](C)CO)C(=O)c2cc(NS(=O)(=O)c3cccs3)ccc2O1	none (no result: C2C12 statin)
COc1ccc(S(=O)(=O)Nc2ccc(NC(C)=O)cc2)cc1OC	none (no result: E-selectin induc, FGF22 binding, DENV2 CPE rescue, Xi reactivation)
Cc1onc(-c2ccccc2Cl)c1C(=O)NCc1nc(-c2ccccc2)no1	C2C12 statin 159 (no result: E-selectin induc, FGF22 binding, DENV2 CPE rescue, Xi reactivation)
COc1ccc(CN(C)C[C@@H]2Oc3c(NC(=O)c4cnccn4)cccc3C(=O)N([C@@H](C)CO)C[C@H]2C)cc1	E-selectin induc 53.7
Cc1ccc(S(=O)(=O)N[C@@H]2C=C[C@H](CC(=O)NCc3ccccc3F)O[C@H]2CO)cc1	none
O=C(C[C@H]1C[C@H]2c3cc(NC(=O)C4CCOCC4)ccc3O[C@H]2[C@@H](CO)O1)NCc1ccc(Oc2ccccc2)cc1	none
CS(=O)(=O)N(CC(=O)NCc1ccccc1)C1CCCCC1	C2C12 statin 120 (no result: E-selectin induc, FGF22 binding, DENV2 CPE rescue, Xi reactivation)
CC(C)NC(=O)Nc1ccc2c(c1)C(=O)N([C@@H](C)CO)C[C@@H](C)[C@@H](CN(C)Cc1ccc(C(F)(F)F)cc1)OCCCC[C@@H](C)O2	DENV2 CPE rescue 55.7 (no result: E-selectin induc, C2C12 statin)
CC1(C)Cc2c(C#N)c(SCCO)nc(N3CCOCC3)c2CO1	none (no result: E-selectin induc)
C[C@@H]1CN([C@@H](C)CO)C(=O)Cc2cc(NC(=O)Nc3ccccc3)ccc2O[C@H]1CN(C)C(=O)Nc1ccc(C(F)(F)F)cc1	none
COc1ccc2c3c([nH]c2c1)[C@@H](CO)N(C(C)=O)CC31CCN(C(=O)Nc2c(C)noc2C)CC1	DENV2 CPE rescue 20.8 (no result: PglD DTNB, C2C12 statin)
C[C@@H]1CN([C@@H](C)CO)C(=O)c2cc(NC(=O)Nc3ccc(C(F)(F)F)cc3)ccc2O[C@@H](C)CCCCO[C@H]1CN(C)Cc1ccc(Cl)c(Cl)c1	DENV2 CPE rescue 23.8
Cc1ccccc1S(=O)(=O)N1C[C@@H](O)COC[C@@H]2O[C@H](CC(=O)N3CCOCC3)CC[C@H]21	none
CCOC(=O)Cc1c(Cl)c2ccccc2[nH]c1=O	FGF22 binding 43 (no result: E-selectin induc)
CCCNC(=O)N1[C@H](CO)[C@H](c2ccc(C3=CCCCC3)cc2)[C@H]1CNC(C)C	none (no result: PglD DTNB, FGF22 binding, C2C12 statin)
CCOC(=O)N1CCN(C(=O)C2CC(c3ccccc3OC)=NO2)CC1 (stereo not given)	C2C12 statin 106 (no result: E-selectin induc, Xi reactivation)
C[C@@H]1CN([C@H](C)CO)C(=O)c2cc(NS(=O)(=O)c3cccs3)ccc2O[C@@H](C)CCCCO[C@@H]1CN(C)C(=O)CCC(F)(F)F	DENV2 CPE rescue 31.0 (no result: C2C12 statin)
C[C@@H]1CN([C@H](C)CO)C(=O)c2cc(NS(=O)(=O)c3ccc(Cl)cc3)ccc2O[C@H]1CN(C)S(=O)(=O)c1cccs1	none
CCOc1ccccc1NC(=O)N1CCC(NC(=O)C2CCCCC2)CC1	E-selectin induc 34.6
CC=Cc1ccc2n(c1=O)C[C@H]1[C@H](CO)[C@@H](C(=O)NCCc3cn(C)cn3)N(C(=O)C3CCCC3)[C@@H]21 (mixture of isomers)	none (no result: PglD DTNB, FGF22 binding, C2C12 statin)
NS(=O)(=O)c1ccc(NCC2COc3ccccc3O2)c([N+](=O)[O-])c1 (stereo not given)	FGF22 binding 43 (no result: PglD DTNB, C2C12 statin)
COc1cc(C(=O)NCc2cccc(Cl)c2)ccc1OCC(=O)N1CCOCC1	DENV2 CPE rescue 115 (no result: E-selectin induc, PglD DTNB, C2C12 statin)
COc1cccc(NC(=O)CCCN2C(=O)C3CC=CCC3C2=O)c1 (stereo not given)	none (no result: E-selectin induc, C2C12 statin)
CN1CCN(C(=O)[C@@H]2[C@@H](CO)[C@@H]3Cn4c(ccc(-c5cccnc5)c4=O)[C@@H]3N2CC2CC2)CC1	none
